Data published in ChEMBL document CHEMBL1158097, “Kahalalide derivatives from the Indian sacoglossan mollusk Elysia grandifolia” (J Nat Prod, 2006).
Calls of active or inactive are those of the source. No cut-off for these calls is given here.

Experiments:
[1] = system: MCF7; assay: Cytotoxicity against human MCF7 cells after 24 hrs by MTT assay; type: functional, cell-based; conditions: MCF7, 24 h
Outline: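 MCF7 cells were exposed to compounds for 24 h, and viability was read as MTT reduction by absorbance of reduced MTT at 560 nm. DMSO served as control. Data are mean ± SEM, n = 3.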

[2] = system: HeLa; assay: Cytotoxicity against human HeLa cells after 24 hrs by MTT assay; type: functional, cell-based
[3] = system: Cladosporium cucumerinum; assay: Antifungal activity against Cladosporium cucumerinum DSM 62122 at 5 ug/disk after 24 hrs by agar diffusion assay; type: functional; conditions: for zone of inhibition at 5 µg/disc: DSM 62122, 24 h, read-out: IZ
[4] = Cytotoxicity against mouse L1578Y cells after 24 hrs by MTT assay; type: functional, cell-based
[5] = system: H4IIE; assay: Cytotoxicity against rat H4IIE cells after 24 hrs by MTT assay; type: functional, cell-based
[6] = system: Saccharomyces cerevisiae; assay: Antifungal activity against Saccharomyces cerevisiae DSM 1333 at 5 ug/disk after 24 hrs by agar diffusion assay; type: functional, organism-based
[7] = system: Bacillus subtilis; assay: Antibacterial activity against Bacillus subtilis DSM 2109 at 5 ug/disk after 24 hrs by agar diffusion assay; type: functional, organism-based
[8] = system: PC-12; assay: Cytotoxicity against rat PC12 cells after 24 hrs by MTT assay; type: functional, cell-based
[9] = system: Cladosporium herbarum; assay: Antifungal activity against Cladosporium herbarum DSM 62121 at 5 ug/disk after 24 hrs by agar diffusion assay; type: functional; conditions: for zone of inhibition at 5 µg/disc: DSM 62121, 24 h, read-out: IZ
[10] = system: Escherichia coli; assay: Antibacterial activity against Escherichia coli DSM 10290 at 5 ug/disk after 24 hrs by agar diffusion assay; type: functional, organism-based

| Compound | IC50 [1] [µM] | Activity [2] | zone of inhibition at 5 µg/disc [3] [mm] | IC50 [4] [µM] | Activity [5] | Activity [6] | Activity [7] | Activity [8] | zone of inhibition at 5 µg/disc [9] [mm] | Activity [10] | Activity [3] | Activity [9] | inhibition zone (IZ) [3] [mm] | inhibition zone (IZ) [9] [mm] |
| --- | --- | --- | --- | --- | --- | --- | --- | --- | --- | --- | --- | --- | --- | --- |
| CC(C)CCCCCC1CC(=O)N[C@H](C)C(=O)N[C@H](C)C(=O)NC(CC(C)C)C(=O)N2CCC[C@H]2C(=O)NC(CC(C)C)C(=O)N[C@@H](Cc2c[nH]c3ccccc23)C(=O)O1 (some centres undefined) [KAHALALIDE E] | 4.5 | – | – | – | – | – | – | – | – | – | – | – | – | – |
| C/C=C1\NC(=O)[C@H](Cc2ccccc2)NC(=O)[C@@H](C(C)C)NC(=O)[C@@H]([C@H](C)CC)NC(=O)[C@H](NC(=O)[C@H](NC(=O)[C@H](CCCN)NC(=O)[C@H]2CCCN2C(=O)[C@H](NC(=O)[C@@H](NC(=O)[C@@H](NC(=O)[C@H](NC(=O)CCCC(C)C)C(C)C)[C@@H](C)O)C(C)C)C(C)C)[C@H](C)CC)[C@H](C)OC(=O)[C@H](C(C)C)NC1=O [KAHALALIDE F] | 0.22 | inactive | 24 | 4.26 | inactive | inactive | inactive | inactive | 17 | inactive | – | – | – | – |
| C/C=C1\NC(=O)[C@H](Cc2ccccc2)NC(=O)C(C(C)C)NC(=O)C(C(C)C)NC(=O)[C@H](NC(=O)[C@H](NC(=O)[C@H](CCCN)NC(=O)[C@H]2CCCN2C(=O)C(NC(=O)C(NC(=O)C(NC(=O)[C@@H](CCC(=O)O)NC(=O)CCCCCC(C)C)C(C)C)C(C)C)C(C)C)[C@@H](C)CC)[C@@H](C)OC(=O)C(C(C)C)NC1=O (some centres undefined) [KAHALALIDE R] | 0.14 | inactive | 24 | 4.28 | inactive | inactive | inactive | inactive | 16 | inactive | – | – | – | – |
| C/C=C1\NC(=O)[C@H](Cc2ccccc2)NC(=O)C(C(C)C)NC(=O)C(C(C)C)NC(=O)[C@H](NC(=O)[C@H](NC(=O)[C@H](CCCN)NC(=O)[C@H]2CCCN2C(=O)C(NC(=O)C(NC(=O)C(NC(=O)[C@@H](CCC(=O)O)NC(=O)CCCC(O)CC(C)C)C(C)C)C(C)C)C(C)C)[C@@H](C)CC)[C@@H](C)OC(=O)C(C(C)C)NC1=O (some centres undefined) [KAHALALIDE S] | 3.55 | – | – | – | – | inactive | inactive | – | – | inactive | inactive | inactive | – | – |
| NYSTATIN | – | – | – | – | – | – | – | – | – | – | – | – | 39 | 19 |
